In brackets after ≈: the same amount, converted by molar mass.

One assay deals with Escherichia coli. Description: In vitro antibacterial activity against Escherichia coli KC-14, Ec(K), (gram-negative). It is filed as functional. The gist of the method: (§1)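 MIC by serial 2-fold agar dilution on Mueller–Hinton agar; inoculum about 10^6 CFU/mL; MIC taken as lowest concentration preventing visible growth after 18 h at 37 °C.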
What is called MIC is the smallest concentration in the dilution series that meets the test's criterion for growth inhibition. A low value points to inhibition by little substance. In turn, `O=C(O)c1c(=O)c2cc(F)c(N3CCNCC3)c3c2n2c(csc12)CO3` had an MIC of 0.1 µg/mL (≈ 0.266 µM).

`NC1CCN(c2c(F)cc3c(=O)c(C(=O)O)c4scc5n4c3c2OC5)C1` (stereo not given) came in with an MIC of 0.1 µg/mL (≈ 0.266 µM).

`CC(=O)NC1CCN(c2c(F)cc3c(=O)c(C(=O)O)c4scc5n4c3c2OC5)C1` (stereo not given) registered an MIC of 1.56 µg/mL (≈ 3.74 µM).

For `O=C(O)c1c(=O)c2cc(F)c(N3C[C@H](O)[C@@H](O)C3)c3c2n2c(csc12)CO3`, the MIC turned out to be 3.13 µg/mL (≈ 7.98 µM).

Compound `O=C1CN(c2c(F)cc3c(=O)c(C(=O)O)c4scc5n4c3c2OC5)CCN1` returned an MIC of 1.56 µg/mL (≈ 4.01 µM).

The next assay relates to Enterococcus faecalis. Description: In vitro antibacterial activity against Enterococcus faecalis IID 682,[…],(gram-positive). It counts as functional. The gist of the method:
as §1
`O=C(O)c1c(=O)c2cc(F)c(N3CCNCC3)c3c2n2c(csc12)CO3` had an MIC of 0.78 µg/mL (≈ 2.08 µM).

Consider `NC1CCN(c2c(F)cc3c(=O)c(C(=O)O)c4scc5n4c3c2OC5)C1` (stereo not given), for which the MIC amounted to 0.78 µg/mL (≈ 2.08 µM).

As to `CC(=O)NC1CCN(c2c(F)cc3c(=O)c(C(=O)O)c4scc5n4c3c2OC5)C1` (stereo not given), inhibition of growth (MIC) required 0.78 µg/mL (≈ 1.87 µM).

The compound `O=C(O)c1c(=O)c2cc(F)c(N3C[C@H](O)[C@@H](O)C3)c3c2n2c(csc12)CO3` showed an MIC of over 25 µg/mL.

Compound `O=C1CN(c2c(F)cc3c(=O)c(C(=O)O)c4scc5n4c3c2OC5)CCN1` gave an MIC of 3.13 µg/mL (≈ 8.04 µM).

A further assay has as its system Pseudomonas aeruginosa. Put plainly: In vitro antibacterial activity against Pseudomonas aeruginosa IFO 3445,Pa(I),(gram-negative). It counts as functional. The gist of the method: as §1
In the case of `O=C(O)c1c(=O)c2cc(F)c(N3CCNCC3)c3c2n2c(csc12)CO3`, the MIC was found to be 0.78 µg/mL (≈ 2.08 µM).

As for `NC1CCN(c2c(F)cc3c(=O)c(C(=O)O)c4scc5n4c3c2OC5)C1` (stereo not given), 0.78 µg/mL (≈ 2.08 µM) was the least that counted as inhibitory (MIC).

Take `CC(=O)NC1CCN(c2c(F)cc3c(=O)c(C(=O)O)c4scc5n4c3c2OC5)C1` (stereo not given): the MIC was found to be 6.25 µg/mL (≈ 15 µM).

`O=C(O)c1c(=O)c2cc(F)c(N3C[C@H](O)[C@@H](O)C3)c3c2n2c(csc12)CO3` registered an MIC of over 25 µg/mL.

Compound `O=C1CN(c2c(F)cc3c(=O)c(C(=O)O)c4scc5n4c3c2OC5)CCN1` gave an MIC of 6.25 µg/mL (≈ 16.1 µM).

Another assay concerns Klebsiella pneumoniae. Put plainly: In vitro antibacterial activity against klebsiella pneumoniae B54,Kp,(gram-negative). It is filed as functional.
For `O=C(O)c1c(=O)c2cc(F)c(N3CCNCC3)c3c2n2c(csc12)CO3`, the minimal inhibitory concentration (MIC) is 0.05 µg/mL (≈ 0.133 µM).

Take `NC1CCN(c2c(F)cc3c(=O)c(C(=O)O)c4scc5n4c3c2OC5)C1` (stereo not given): the MIC was determined as 0.1 µg/mL (≈ 0.266 µM).

In turn, `CC(=O)NC1CCN(c2c(F)cc3c(=O)c(C(=O)O)c4scc5n4c3c2OC5)C1` (stereo not given) yielded an MIC of 1.56 µg/mL (≈ 3.74 µM).

Compound `O=C(O)c1c(=O)c2cc(F)c(N3C[C@H](O)[C@@H](O)C3)c3c2n2c(csc12)CO3` gave an MIC of 1.56 µg/mL (≈ 3.98 µM).

In turn, `O=C1CN(c2c(F)cc3c(=O)c(C(=O)O)c4scc5n4c3c2OC5)CCN1` registered an MIC of 1.56 µg/mL (≈ 4.01 µM).

The subject of the next assay is Staphylococcus aureus. Put plainly: In vitro antibacterial activity against staphylococcus aureus IID 803,(gram-positive). It is filed as functional. The gist of the method:
as §1
In turn, `O=C(O)c1c(=O)c2cc(F)c(N3CCNCC3)c3c2n2c(csc12)CO3` showed an MIC of 0.39 µg/mL (≈ 1.04 µM).

Compound `NC1CCN(c2c(F)cc3c(=O)c(C(=O)O)c4scc5n4c3c2OC5)C1` (stereo not given) gave an MIC of 0.39 µg/mL (≈ 1.04 µM).

In turn, `CC(=O)NC1CCN(c2c(F)cc3c(=O)c(C(=O)O)c4scc5n4c3c2OC5)C1` (stereo not given) showed an MIC of 0.1 µg/mL (≈ 0.24 µM).

For `O=C(O)c1c(=O)c2cc(F)c(N3C[C@H](O)[C@@H](O)C3)c3c2n2c(csc12)CO3`, the MIC came out at 1.56 µg/mL (≈ 3.98 µM).

For the compound `O=C1CN(c2c(F)cc3c(=O)c(C(=O)O)c4scc5n4c3c2OC5)CCN1`, the MIC turned out to be 1.56 µg/mL (≈ 4.01 µM).

The next assay concerns Staphylococcus epidermidis. Put plainly: In vitro antibacterial activity against staphylococcus epidermidis IAM 1296, (gram-positive). It counts as functional. The gist of the method:
as §1
`O=C(O)c1c(=O)c2cc(F)c(N3CCNCC3)c3c2n2c(csc12)CO3` returned an MIC of 1.56 µg/mL (≈ 4.16 µM).

As to `NC1CCN(c2c(F)cc3c(=O)c(C(=O)O)c4scc5n4c3c2OC5)C1` (stereo not given), the MIC turned out to be 0.78 µg/mL (≈ 2.08 µM).

Regarding `CC(=O)NC1CCN(c2c(F)cc3c(=O)c(C(=O)O)c4scc5n4c3c2OC5)C1` (stereo not given), the MIC was 0.78 µg/mL (≈ 1.87 µM).

`O=C(O)c1c(=O)c2cc(F)c(N3C[C@H](O)[C@@H](O)C3)c3c2n2c(csc12)CO3` showed an MIC of over 25 µg/mL.

The compound `O=C1CN(c2c(F)cc3c(=O)c(C(=O)O)c4scc5n4c3c2OC5)CCN1` returned an MIC of 12.5 µg/mL (≈ 32.1 µM).

Another assay has as its system Pseudomonas aeruginosa. Put plainly: In vitro antibacterial activity against Pseudomonas aeruginosa E-2,Pa(E),(gram-negative). It counts as functional. The gist of the method:
as §1
`O=C(O)c1c(=O)c2cc(F)c(N3CCNCC3)c3c2n2c(csc12)CO3`: it took 0.78 µg/mL (≈ 2.08 µM) to inhibit growth (MIC).

Compound `NC1CCN(c2c(F)cc3c(=O)c(C(=O)O)c4scc5n4c3c2OC5)C1` (stereo not given) registered an MIC of 0.78 µg/mL (≈ 2.08 µM).

`CC(=O)NC1CCN(c2c(F)cc3c(=O)c(C(=O)O)c4scc5n4c3c2OC5)C1` (stereo not given): the MIC was determined as 6.25 µg/mL (≈ 15 µM).

`O=C(O)c1c(=O)c2cc(F)c(N3C[C@H](O)[C@@H](O)C3)c3c2n2c(csc12)CO3` returned an MIC of over 25 µg/mL.

In the case of `O=C1CN(c2c(F)cc3c(=O)c(C(=O)O)c4scc5n4c3c2OC5)CCN1`, the MIC came out at 6.25 µg/mL (≈ 16.1 µM).

The subject of a further assay is Staphylococcus aureus. Put plainly: In vitro antibacterial activity against staphylococcus aureus FDA 209P JC-1,Sa(F)(gram-positive). It is filed as functional. The gist of the method: as §1
Turning to `O=C(O)c1c(=O)c2cc(F)c(N3CCNCC3)c3c2n2c(csc12)CO3`, 0.39 µg/mL (≈ 1.04 µM) was the least that counted as inhibitory (MIC).

Take `NC1CCN(c2c(F)cc3c(=O)c(C(=O)O)c4scc5n4c3c2OC5)C1` (stereo not given): the MIC was found to be 0.2 µg/mL (≈ 0.533 µM).

In turn, `CC(=O)NC1CCN(c2c(F)cc3c(=O)c(C(=O)O)c4scc5n4c3c2OC5)C1` (stereo not given) yielded an MIC of 0.2 µg/mL (≈ 0.479 µM).

Compound `O=C(O)c1c(=O)c2cc(F)c(N3C[C@H](O)[C@@H](O)C3)c3c2n2c(csc12)CO3` had an MIC of 1.56 µg/mL (≈ 3.98 µM).

Take `O=C1CN(c2c(F)cc3c(=O)c(C(=O)O)c4scc5n4c3c2OC5)CCN1`: the MIC turned out to be 3.13 µg/mL (≈ 8.04 µM).

The subject of another assay is Escherichia coli. Put plainly: In vitro antibacterial activity against Escherichia coli NIHJ JC-2,(gram-negative).
Turning to `O=C(O)c1c(=O)c2cc(F)c(N3CCNCC3)c3c2n2c(csc12)CO3`, the MIC is 0.1 µg/mL (≈ 0.266 µM).

In turn, `NC1CCN(c2c(F)cc3c(=O)c(C(=O)O)c4scc5n4c3c2OC5)C1` (stereo not given) registered an MIC of 0.2 µg/mL (≈ 0.533 µM).

On to `CC(=O)NC1CCN(c2c(F)cc3c(=O)c(C(=O)O)c4scc5n4c3c2OC5)C1` (stereo not given), for which 1.56 µg/mL (≈ 3.74 µM) was the least that counted as inhibitory (MIC).

As for `O=C(O)c1c(=O)c2cc(F)c(N3C[C@H](O)[C@@H](O)C3)c3c2n2c(csc12)CO3`, the MIC amounted to 3.13 µg/mL (≈ 7.98 µM).

`O=C1CN(c2c(F)cc3c(=O)c(C(=O)O)c4scc5n4c3c2OC5)CCN1` displayed an MIC of 1.56 µg/mL (≈ 4.01 µM).

For the origin of these results see ChEMBL document CHEMBL1126175, “Synthesis and antibacterial activity of new tetracyclic quinolone antibacterials” (J Med Chem, 1992).
